Converted amounts (≈) assume the structure as drawn. “And” between values parts separate entries of the source, which are not always exact repeats. Equal entries are not always repeated.
What was measured:
[1] = Cytotoxicity against […] HII4E cells after 48 hrs by MTT assay; type: cell-based
Procedure, shortened: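 Adherent […] hepatoma cells attached 24 h in 96-well plates, then exposed to compound 24 h. H2O2 positive control, DMSO negative control. At 48 h of culture, MTT added (0.5 mg/mL final) for 3 h. Cells washed, formazan dissolved in DMSO with 20 min shaking at room temperature. Absorbance read at 550 nm, 620 nm reference.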

[2] = Antifungal activity against Penicillium aurantiogriseum ATCC 16025 after 24 to 48 hrs by paper disk diffusion assay; type: functional
Procedure, shortened: (§1)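 Fungal disk diffusion per CLSI. Overnight cultures spread on potato dextrose agar. 6.4 mm paper disks each loaded with 300 μg substance in 15 μL DMSO. Actidione and amphotericin B positive controls, DMSO negative control. Incubated 25 °C for 24–48 h. Inhibition-zone diameter averaged over two replicates, scored by diameter ranges.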

Aspergillus niger = assay: Antifungal activity against Aspergillus niger ATCC 16404 after 24 to 48 hrs by paper disk diffusion assay; type: functional; procedure, shortened: as §1
Enterococcus faecalis = assay: Antibacterial activity against Enterococcus faecalis ATCC 7080 after 24 hrs by paper disk diffusion assay; type: functional
Procedure, shortened: (§2)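 Disk diffusion per CLSI. Overnight bacterial cultures spread on nutrient agar. 6.4 mm paper disks each loaded with 300 μg substance in 15 μL DMSO. Chloramphenicol positive control, DMSO negative control. Incubated 37 °C, 24 h. Nearest inhibition-zone diameter measured, averaged over two replicates. Scored –(<12 mm) to +++++ (≥26 mm).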

Listeria monocytogenes = assay: Antibacterial activity against Listeria monocytogenes ATCC 19115 after 24 hrs by paper disk diffusion assay; type: functional
Procedure, shortened: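 Disk diffusion per CLSI, overnight culture spread on tryptone soya agar. 6.4 mm paper disks each loaded with 300 μg substance in 15 μL DMSO. Chloramphenicol positive control, DMSO negative control. Incubated 37 °C, 24 h. Inhibition-zone diameter measured, averaged over two replicates, and scored by diameter ranges.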

Bacillus cereus = assay: Antibacterial activity against Bacillus cereus ATCC 11778 after 24 hrs by paper disk diffusion assay; type: functional; procedure, shortened: as §2
Salmonella enteritidis = assay: Antibacterial activity against Salmonella enteritidis ATCC 13076 after 24 hrs by paper disk diffusion assay; type: functional, Salmonella enterica subsp. enterica serovar Enteritidis; procedure, shortened: as §2
Bacillus subtilis = assay: Antibacterial activity against Bacillus subtilis ATCC 6633 after 24 hrs by paper disk diffusion assay; type: functional; procedure, shortened: as §2
Staphylococcus aureus = assay: Antibacterial activity against Staphylococcus aureus ATCC 6538 after 24 hrs by paper disk diffusion assay; type: functional; procedure, shortened: as §2

Compound: CC(=O)OC[C@H]1O[C@H](OCC(=O)NCc2cn(Cc3ccccc3)nn2)[C@H](O)[C@@H](OC(C)=O)[C@H]1OC(C)=O
- IC50 [1]: 879 µg/mL (≈ 1640 µM)

Compound: C[C@@H]1C[C@@H]([C@H](O)CC2CC(=O)NC(=O)C2)C(=O)[C@@H](C)C1 [CYCLOHEXIMIDE]
- inhibition zone (IZ) [2]: > 26 mm and 26 mm
- diameter of the inhibition zone (DIZ) (Aspergillus niger): 43 mm
- inhibition zone (IZ) (Aspergillus niger): >=26 mm

Compound: C=CCCCCn1cc(CNC(=O)CO[C@H]2O[C@H](CO)[C@H](O)[C@H](O)[C@H]2O)nn1
- IC50 [1]: 394 µg/mL (≈ 984 µM)

Compound: CC(=O)OC[C@@H]1C=C(OC(C)=O)C(=O)[C@@H](OCC(=O)NCc2cn(Cc3ccccc3)nn2)O1
- IC50 [1]: 10300 µg/mL (≈ 21800 µM)

Compound: C[S+](C)[O-] [DIMETHYL SULFOXIDE]
- IC50 [1]: 199 µg/mL (≈ 2550 µM)

Compound: CCOC(=O)/C=C1\C(OC(C)=O)=C[C@@H](COC(C)=O)O[C@@H]1OCC(=O)NCc1cn(Cc2ccccc2)nn1
- IC50 [1]: 12000 µg/mL (≈ 22100 µM)

Compound: C[C@@H]1[C@H](O)[C@@H](C)/C=C/C=C/C=C/C=C/C=C/C=C/C=C/[C@H](O[C@@H]2O[C@H](C)[C@@H](O)[C@H](N)[C@@H]2O)C[C@@H]2O[C@](O)(C[C@@H](O)C[C@@H](O)[C@H](O)CC[C@@H](O)C[C@@H](O)CC(=O)O[C@H]1C)C[C@H](O)[C@H]2C(=O)O [AMPHOTERICIN B]
- inhibition zone (IZ) [2]: > 26 mm and 26 mm
- diameter of the inhibition zone (DIZ) (Aspergillus niger): 22 mm
- inhibition zone (IZ) (Aspergillus niger): 22 mm

Compound: C=CCCCCn1cc(CN(CC=C)C(=O)CO[C@H]2O[C@H](COCC=C)[C@H](OCC=C)[C@H](O)[C@H]2OCC=C)nn1
- IC50 [1]: 1190 µg/mL (≈ 2120 µM)

Compound: O=C(CO[C@H]1O[C@H](CO)[C@@H](O)[C@H](O)[C@H]1O)NCc1cn(Cc2ccccc2)nn1
- IC50 [1]: 193 µg/mL (≈ 473 µM)

Compound: CC(=O)OC[C@@H]1C=C(OC(C)=O)C(=O)[C@@H](OCC(=O)NCc2ccccc2)O1
- IC50 [1]: 163 µg/mL (≈ 416 µM)

Compound: C#CCNC(=O)CO[C@H]1O[C@H](COC(C)=O)C=C(OC(C)=O)C1=O
- IC50 [1]: 282 µg/mL (≈ 831 µM)

Compound: CCCCCCCCCCCCNC(=O)CO[C@H]1O[C@H](COC(C)=O)C=C(OC(C)=O)/C1=C\C(=O)OCC
- IC50 [1]: 76 µg/mL (≈ 141 µM)
- diameter of the inhibition zone (DIZ) (Enterococcus faecalis): 22 mm
- inhibition zone (IZ) (Enterococcus faecalis): 22 mm
- inhibition zone (IZ) [2]: 12 mm
- diameter of the inhibition zone (DIZ) (Listeria monocytogenes): <12 mm
- diameter of the inhibition zone (DIZ) (Aspergillus niger): <12 mm
- diameter of the inhibition zone (DIZ) (Bacillus cereus): <12 mm
- diameter of the inhibition zone (DIZ) (Salmonella enteritidis): <12 mm
- diameter of the inhibition zone (DIZ) (Bacillus subtilis): 12 mm
- inhibition zone (IZ) (Bacillus subtilis): 12 mm
- diameter of the inhibition zone (DIZ) (Staphylococcus aureus): 20 mm
- inhibition zone (IZ) (Staphylococcus aureus): 20 mm

Compound: C#CCNC(=O)CO[C@H]1O[C@H](COC(C)=O)C=C(OC(C)=O)/C1=C\C(=O)OCC
- IC50 [1]: 257 µg/mL (≈ 628 µM)
- diameter of the inhibition zone (DIZ) (Enterococcus faecalis): 24 mm
- inhibition zone (IZ) (Enterococcus faecalis): 24 mm
- inhibition zone (IZ) [2]: < 12 mm
- diameter of the inhibition zone (DIZ) (Listeria monocytogenes): <12 mm
- diameter of the inhibition zone (DIZ) (Aspergillus niger): <12 mm
- diameter of the inhibition zone (DIZ) (Bacillus cereus): <12 mm
- diameter of the inhibition zone (DIZ) (Salmonella enteritidis): <12 mm
- diameter of the inhibition zone (DIZ) (Bacillus subtilis): <12 mm
- diameter of the inhibition zone (DIZ) (Staphylococcus aureus): <12 mm

Compound: CCOC(=O)/C=C1\C(OC(C)=O)=C[C@@H](COC(C)=O)O[C@@H]1OCC(=O)NCc1ccccc1
- IC50 [1]: 128 µg/mL (≈ 277 µM)
- diameter of the inhibition zone (DIZ) (Enterococcus faecalis): 24 mm
- inhibition zone (IZ) (Enterococcus faecalis): 24 mm
- inhibition zone (IZ) [2]: 12 mm
- diameter of the inhibition zone (DIZ) (Listeria monocytogenes): <12 mm
- diameter of the inhibition zone (DIZ) (Aspergillus niger): <12 mm
- diameter of the inhibition zone (DIZ) (Bacillus cereus): <12 mm
- diameter of the inhibition zone (DIZ) (Salmonella enteritidis): <12 mm
- diameter of the inhibition zone (DIZ) (Bacillus subtilis): <12 mm
- diameter of the inhibition zone (DIZ) (Staphylococcus aureus): <12 mm

Compound: OO [HYDROGEN PEROXIDE]
- IC50 [1]: 2 µg/mL (≈ 58.8 µM)

Compound: C=CCNC(=O)CO[C@H]1O[C@H](COC(C)=O)C=C(OC(C)=O)/C1=C\C(=O)OCC
- IC50 [1]: 352 µg/mL (≈ 856 µM)

Compound: O=C(N[C@H](CO)[C@H](O)c1ccc([N+](=O)[O-])cc1)C(Cl)Cl [CHLORAMPHENICOL]
- diameter of the inhibition zone (DIZ) (Enterococcus faecalis): 37 mm
- inhibition zone (IZ) (Enterococcus faecalis): >=26 mm
- diameter of the inhibition zone (DIZ) (Listeria monocytogenes): 33 mm
- inhibition zone (IZ) (Listeria monocytogenes): >=26 mm
- diameter of the inhibition zone (DIZ) (Bacillus cereus): 31 mm
- inhibition zone (IZ) (Bacillus cereus): >=26 mm
- diameter of the inhibition zone (DIZ) (Salmonella enteritidis): 41 mm
- inhibition zone (IZ) (Salmonella enteritidis): >=26 mm
- diameter of the inhibition zone (DIZ) (Bacillus subtilis): 40 mm
- inhibition zone (IZ) (Bacillus subtilis): >=26 mm
- diameter of the inhibition zone (DIZ) (Staphylococcus aureus): 36 mm
- inhibition zone (IZ) (Staphylococcus aureus): >=26 mm

Compound: CC(=O)OC[C@H]1O[C@@H](OCC(=O)NCc2cn(Cc3ccccc3)nn2)[C@H](O)[C@@H](OC(C)=O)[C@@H]1OC(C)=O
- IC50 [1]: 505 µg/mL (≈ 945 µM)

Compound: O=C(CO[C@H]1O[C@H](CO)[C@H](O)[C@H](O)[C@H]1O)NCc1cn(Cc2ccccc2)nn1
- IC50 [1]: 617 µg/mL (≈ 1510 µM)

Compound: CCCCCCCCCCCCNC(=O)CO[C@H]1O[C@H](COC(C)=O)C=C(OC(C)=O)C1=O
- IC50 [1]: 136 µg/mL (≈ 290 µM)
- diameter of the inhibition zone (DIZ) (Enterococcus faecalis): 24 mm
- inhibition zone (IZ) (Enterococcus faecalis): 24 mm
- inhibition zone (IZ) [2]: > 26 mm and 30 mm
- diameter of the inhibition zone (DIZ) (Listeria monocytogenes): 17 mm
- inhibition zone (IZ) (Listeria monocytogenes): 17 mm
- diameter of the inhibition zone (DIZ) (Aspergillus niger): 12 mm
- inhibition zone (IZ) (Aspergillus niger): 12 mm
- diameter of the inhibition zone (DIZ) (Bacillus cereus): 39 mm
- inhibition zone (IZ) (Bacillus cereus): >=26 mm
- diameter of the inhibition zone (DIZ) (Salmonella enteritidis): <12 mm
- diameter of the inhibition zone (DIZ) (Bacillus subtilis): 40 mm
- inhibition zone (IZ) (Bacillus subtilis): >=26 mm
- diameter of the inhibition zone (DIZ) (Staphylococcus aureus): 17 mm
- inhibition zone (IZ) (Staphylococcus aureus): 17 mm

Compound: CC(=O)OC[C@H]1O[C@H](OCC(=O)NCc2cn(Cc3ccccc3)nn2)[C@H](O)[C@@H](OC(C)=O)[C@@H]1OC(C)=O
- IC50 [1]: 69 µg/mL (≈ 129 µM)

Compound: O=C(CO[C@@H]1O[C@H](CO)[C@@H](O)[C@H](O)[C@H]1O)NCc1cn(Cc2ccccc2)nn1
- IC50 [1]: 426 µg/mL (≈ 1040 µM)

Compound: C=CCCCCn1cc(CNC(=O)CO[C@H]2O[C@H](COC(C)=O)[C@H](OC(C)=O)[C@H](OC(C)=O)[C@H]2O)nn1
- IC50 [1]: 63 µg/mL (≈ 120 µM)

Compound: CCCCCCCCCCCCNC(=O)CO[C@@H]1O[C@H](COC(C)=O)C=C(OC(C)=O)C1=O
- IC50 [1]: 45 µg/mL (≈ 95.8 µM)
- diameter of the inhibition zone (DIZ) (Enterococcus faecalis): <12 mm
- inhibition zone (IZ) [2]: > 26 mm and 33 mm
- diameter of the inhibition zone (DIZ) (Listeria monocytogenes): 14 mm
- inhibition zone (IZ) (Listeria monocytogenes): 14 mm
- diameter of the inhibition zone (DIZ) (Aspergillus niger): 40 mm
- inhibition zone (IZ) (Aspergillus niger): >=26 mm
- diameter of the inhibition zone (DIZ) (Bacillus cereus): 16 mm
- inhibition zone (IZ) (Bacillus cereus): 14 mm
- diameter of the inhibition zone (DIZ) (Salmonella enteritidis): 14 mm
- inhibition zone (IZ) (Salmonella enteritidis): 14 mm
- diameter of the inhibition zone (DIZ) (Bacillus subtilis): 21 mm
- inhibition zone (IZ) (Bacillus subtilis): 18 mm
- diameter of the inhibition zone (DIZ) (Staphylococcus aureus): 13 mm
- inhibition zone (IZ) (Staphylococcus aureus): 13 mm
